# Published values gathered from unrelated publications.
# Each line is one published result; the experiments were not run side by side.
# SLC10A2: Ileal sodium/bile acid cotransporter (SLC10A2, Homo sapiens, UniProt Q12908)
# HRH3: Histamine H3 receptor (HRH3, Homo sapiens, UniProt Q9Y5N1)
# DRD5: D(1B) dopamine receptor (DRD5, Homo sapiens, UniProt P21918)
# WDR5: WD repeat-containing protein 5 (WDR5, Homo sapiens, UniProt P61964)
# PDEB1: Class 1 phosphodiesterase PDEB1 (PDEB1, Trypanosoma brucei, UniProt Q8WQX9)
# CYP1B1: Cytochrome P450 1B1 (CYP1B1, Homo sapiens, UniProt Q16678)
# Hypoxanthine-guanine-xanthine phosphoribosyltransferase: Hypoxanthine-guanine-xanthine phosphoribosyltransferase (Plasmodium falciparum, UniProt P20035)
Structure (SMILES),target,test,setting,Ki
CC(C)(C#N)c1cc(Cn2cncn2)cc(C(C)(C)C#N)c1,SLC10A2,"transporter uptake, inhibitor",,402 µM
CN(C)c1ccc(/C=C/C=C2\CCc3cc(OCCCN4CCCCC4)ccc3C2=O)cc1,HRH3,"ligand displacement, radioligand",cell membranes,0.094 µM
O=C1c2ccccc2CCCN1CCCCN1CCN(c2ccccn2)CC1,DRD5,"ligand displacement, radioligand",,> 10 µM
O=C(NCc1cc(Cl)cc(Cl)c1)c1cccc(Cn2ccnc2)c1,WDR5,"ligand displacement, FP",,0.681 µM
COc1ccc(C2=NN(C3CCCCCC3)C(=O)C3CC=CCC23)cc1-c1ccc(C(=O)N2CC[C@@H](O)C2)cc1 (mixture of isomers),PDEB1,"enzyme activity, inhibitor",,0.251 µM
CC(C)=CCc1c(O)cc(O)c2c1O[C@H](c1ccc(O)cc1)CC2=O,CYP1B1,"enzyme activity, inhibitor, fluorescence","15 min, pH 7.4",0.17 µM
CCCc1ccc(OCCCCCN2CCC(C)CC2)cc1,HRH3,"ligand displacement, radioligand",cell membranes,0.156 µM
CN1CCN(CCCOc2ccc(Nc3nccc(N4CCN(C)CC4)n3)cc2)CC1,HRH3,"ligand displacement, radioligand",cell membranes,0.646 µM
NS(=O)(=O)NC[C@@H](CO)NCc1c[nH]c2c(O)ncnc12,Hypoxanthine-guanine-xanthine phosphoribosyltransferase,"enzyme activity, inhibitor",pH 7.4,> 20 µM
C[C@H]1[C@H](NC(=O)/C(=N\OC(C)(C)C(=O)O)c2csc(N)n2)C(=O)N1S(=O)(=O)O,SLC10A2,"transporter uptake, inhibitor",,1850 µM
COc1cc(CNC(=O)c2cccc(CNC3=NCCN3)c2F)cc(OC)c1,WDR5,"ligand displacement, TR-FRET",,> 0.033 µM
CN(C)c1ccc(/C=C/C=C2\CCc3ccc(OCc4ccc(OCCCN5CCCCC5)cc4)cc3C2=O)cc1,HRH3,"ligand displacement, radioligand",cell membranes,0.087 µM
NS(=O)(=O)c1cc2c(cc1Cl)NC(C(Cl)Cl)NS2(=O)=O (centres unmarked),SLC10A2,"transporter uptake, inhibitor",,377 µM
CCCCN1CCC(COC(=O)c2ccc(N)c(OCF)c2)CC1,"Beta-2 adrenergic receptor (ADRB2, Homo sapiens, UniProt P07550)","cell-free assay, radioligand",,> 10 µM
C#Cc1ccc(-c2cc(=O)c3ccccc3o2)cc1,CYP1B1,"enzyme activity, inhibitor, fluorescence","6 min, pH 7.6",0.13 µM
OC[C@@]12C[C@@H]1[C@@H](n1cnc3c(NC(C4CCCC4)C4CCCC4)nc(Cl)cc31)[C@H](O)[C@@H]2O,DRD5,"cell-free assay, radioligand",,5.1 µM
Cc1nc(F)ccc1-c1cc(C(=O)NCc2ccc(Cl)c(Cl)c2)ccc1Cn1ccn(C)c1=N,WDR5,"ligand displacement, FP",,> 5 µM
CCOC(=O)C1=C(C)NC(C)=C(C(=O)OC)C1c1cccc(Cl)c1Cl (centres unmarked),SLC10A2,"transporter uptake, inhibitor",,49.7 µM
CN(C)c1ccc(/C=C2\CCc3ccc(OCCCN4CCCCC4)cc3C2=O)cc1,HRH3,"ligand displacement, radioligand",cell membranes,0.149 µM
COc1ccc2c(c1)C(=O)N(CCCN1CCN(c3ccccc3OC)CC1)C2,DRD5,"ligand displacement, radioligand",,8.29 µM
C#Cc1ccccc1-c1cc(=O)c2ccccc2o1,CYP1B1,"enzyme activity, inhibitor, fluorescence","6 min, pH 7.6",0.61 µM
O=C1N[C@@H]([C@@H](CO)NCc2c[nH]c3c(O)ncnc23)CO1,Hypoxanthine-guanine-xanthine phosphoribosyltransferase,"enzyme activity, inhibitor",pH 7.4,> 20 µM
CCc1ccc(CCOc2ccc(CC3SC(=O)NC3=O)cc2)nc1 (centres unmarked),SLC10A2,"transporter uptake, inhibitor",,< 100 µM
NS(=O)(=O)NC[C@@H](CO)NCc1c[nH]c2c(O)nc(O)nc12,Hypoxanthine-guanine-xanthine phosphoribosyltransferase,"enzyme activity, inhibitor",pH 7.4,> 20 µM
CN(C(=O)[C@@H]1Cc2ccccc2CN1C(=O)c1ccc(Cl)s1)c1ccc(N2CCCCC2=O)cc1,"Coagulation factor X (F10, Homo sapiens, UniProt P00742)","enzyme activity, inhibitor, absorbance",,28 µM
CCCNc1nc2ccccc2n1Cc1ccc(Cl)cc1,DRD5,"cell-free assay, radioligand",,5.66 µM
O=C1CCCc2cc(OCc3ccc(OCCCN4CCCCC4)cc3)ccc21,HRH3,"ligand displacement, radioligand",cell membranes,0.019 µM
C#Cc1ccc2oc(-c3ccccc3)cc(=O)c2c1,CYP1B1,"enzyme activity, inhibitor, fluorescence","6 min, pH 7.6",0.54 µM
O=c1cc([C@@H](CO)NCc2c[nH]c3c(O)ncnc23)o[nH]1,Hypoxanthine-guanine-xanthine phosphoribosyltransferase,"enzyme activity, inhibitor",pH 7.4,> 20 µM
CN1CCN(CC/C=C2/c3ccccc3Sc3ccc(S(=O)(=O)N(C)C)cc32)CC1,SLC10A2,"transporter uptake, inhibitor",,808 µM
COc1ccc(C2=NN(C(C)C)C(=O)C3CC=CCC23)cc1-c1ccc(C(=O)N2CCC[C@@H]2C(N)=O)cc1 (mixture of isomers),PDEB1,"enzyme activity, inhibitor",,0.631 µM
O=C1CN(CC[C@@H](CO)NCc2c[nH]c3c(O)ncnc23)S(=O)(=O)N1,Hypoxanthine-guanine-xanthine phosphoribosyltransferase,"enzyme activity, inhibitor",pH 7.4,> 20 µM
CCCc1ccc(OCCCCCN2CCCC(C)C2)cc1 (centres unmarked),HRH3,"ligand displacement, radioligand",cell membranes,0.0384 µM
CNC(=C[N+](=O)[O-])NCCSCc1ccc(CN(C)C)o1,SLC10A2,"transporter uptake, inhibitor",,886 µM
C#Cc1ccc2c(=O)cc(-c3ccccc3)oc2c1,CYP1B1,"enzyme activity, inhibitor, fluorescence","6 min, pH 7.6",0.42 µM
CN(C)c1ccc(/C=C/C=C2\CCc3ccc(OCCCN4CCCCC4)cc3C2=O)cc1,HRH3,"ligand displacement, radioligand",cell membranes,0.101 µM
CCCc1ccc(OCCCCCN2CCCCCC2)cc1,HRH3,"ligand displacement, radioligand",cell membranes,0.0563 µM
C=C[C@H]1C[N@@]2CC[C@H]1C[C@H]2[C@H](O)c1ccnc2ccc(OC)cc12,SLC10A2,"transporter uptake, inhibitor",,223 µM
